Reference: PMC7064934 (Environmental Toxicology and Chemistry, 2019)

Key:
Eisenia andrei = experiment: Earthworm reproduction test; type: in vivo
Method in brief: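 Clitellate 2-mo synchronized worms acclimatized 24 h in clean soil, washed and weighed. Ten per ~600 g spiked LUFA 2.2 soil (nominal 0.04–10.0 mg a.s./kg dry soil, pure or formulation), 4 replicates, horse manure as food, 20 ± 2 °C, 75% RH. Survival and weight change read on day 28. Juveniles extracted on day 56 in a 60 °C water bath. Log-logistic LC50/EC50 fitted on nominal concentrations.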

Folsomia candida = experiment: Collembolan reproduction test; type: in vivo; conditions: F. candida; for Times more toxic to survival than its commercial formulation: pure compound vs formulation (LC50)
Method in brief: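 LUFA 2.2 soil spiked with aqueous pure compound or commercial formulation to 50% WHC; nominal control and 0.04–10.0 mg a.s./kg dry soil. Ten 10–12-d-old synchronized juveniles per 30 g soil, 5 replicates, weekly yeast and water top-up. Held 28 d at 20 ± 2 °C, 75% RH. Animals counted by flotation and image analysis. Log-logistic LC50/EC50 fitted on nominal concentrations.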

[1] = octanol/water partition coefficient at pH 7, 20 °C; ref University of Hertfordshire 2018; cited from earlier work
E. fetida = conditions: cited from earlier work
[2] = type: physicochemical; conditions: E. andrei test soil, nominal 10 thiamethoxam, t=56 days
Method in brief: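 Soil (5 g) sampled from replicate jar 4 on days 0, 28 and/or 56 and stored at –20 °C. Extracted by QuEChERS and analysed by reverse-phase LC–MS/MS at an external lab; detection limit 0.01 mg a.s./kg dry soil. Soils were also screened for the parent's conversion product. DT50 derived as ln(2)/k from first-order decay without lag.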

earthworm = conditions: survival; ref National Registration Authority for Agricultural and Veterinary Chemicals (2001); cited from earlier work

Q: Which “Times more toxic to the survival of the earthworms compared with thiacloprid” value (Eisenia andrei; E. andrei, LC50 comparison) does the source give for `C/C(=N\C#N)N(C)Cc1ccc(Cl)nc1` [Acetamiprid, acetamiprid] here?
A: Its value is 10.

Q: And the “Times more toxic to survival than its commercial formulation” value (Folsomia candida)?
A: Its value is 3.

Q: What about the “Times more toxic to survival than its commercial formulation” value (Folsomia candida; listed as acetamiprid) of the same compound?
A: The value was 4.

Q: And the “Log K OW” value [1]?
A: Its value is 0.8.

Q: And the EC50s (E. fetida; ref Wang et al. (2012), Ge et al. (2018), Wang et al. (2015))?
A: Its EC50s is “approximately 0.30 mg a.s/kg dry soil”.

Q: Which “Times more toxic than thiacloprid” value (Folsomia candida; LC50 comparison) does the source give for `CN/C(=N\[N+](=O)[O-])NCc1cnc(Cl)s1` [Clothianidin, clothianidin] here?
A: Its value is “approximately 100”.

Q: What about the “Log K OW” value [1] of the same compound?
A: Its value is 0.95.

Q: For `O=[N+]([O-])NC1=NCCN1Cc1ccc(Cl)nc1` [Imidacloprid, imidacloprid], which “Times more toxic to reproduction than its commercial formulation” value (Folsomia candida; pure compound vs formulation (EC50)) is on record?
A: The value was 4.

Q: For `N#C/N=C1\SCCN1Cc1ccc(Cl)nc1` [Thiacloprid, thiacloprid], which “Times more toxic to reproduction than to survival” value (Folsomia candida) is on record?
A: The value was “approximately 3”.

Q: And the LC50 (E. fetida; ref Feng et al. (2015))?
A: The LC50 was 8.43 mg/kg.

Q: With `CN1COCN(Cc2cnc(Cl)s2)/C1=N\[N+](=O)[O-]` [Thiamethoxam, thiamethoxam] as the compound, how does the “Toxicity to E. andrei at the concentrations tested (in words)” value (Eisenia andrei; highest concentration tested 10 mg a.s./kg dry soil, survival and reproduction) read?
A: Its value is “no toxicity”.

Q: What about the “Concentration of clothianidin measured (conversion product of thiamethoxam)” value [2] of the same compound?
A: Its value is 0.09 mg a.s./kg dry soil.

Q: And the “Log K OW” value [1]?
A: Its value is “–0.13”.

Q: What about the “LC50, acute toxicity tests (14 d)” value (earthworm) of the same compound?
A: The value was over 1000 mg a.s./kg dry soil.
